PGC1a Ac signal – raises PGC1a acetylation signal in U2OS cells | U2OS PGC1a acetylation AlphaScreen, overnight | activation, % at 15.6 µM | 0.21% of 350,000 active | AID 651723;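 active = every replicate reaching activation of at least 50%, whatever the mean replicate activation; inconclusive = replicates that disagree or another doubt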;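 note: hits raise the AlphaScreen acetylation signal above neutral controls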
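Incubation: overnight compound treatment, 37 °C. System: U2OS cells transduced with flag-tagged PGC1a and GCN5 acetyltransferase. Detection: AlphaScreen lysate read. Compound: single-point compound dosing.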
Hep G6PC suppr – PGC-1a acetylation activator altering hepatocyte G6PC expression | primary mouse hepatocytes, G6PC mRNA qPCR, forskolin | shares compounds with PGC1a Ac signal | G6PC suppression (normalized activity, % of positive control; higher = more suppression), % at 26 µM | 240 tested, under 10 active;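 active = dose curves showing G6PC suppression whose half-maximal dose is at most twice the top valid dose; inconclusive = flat curves with moderate negative activity, or unreliable fits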;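 note: G6PC expression relative to GAPDH housekeeping gene as delta delta Ct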
Hep PCK1 suppr – PGC-1a acetylation activator altering hepatocyte PCK1 expression; shares compounds with PGC1a Ac signal; primary mouse hepatocytes, PCK1 mRNA qPCR, forskolin-stimulated; PCK1 expression decrease, unspecified at 26 µM; 230 tested, under 10 active; AID 743465;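 active = compounds lowering PCK1 expression whose fitted half-maximal concentration is at most twice the top tested dose; inconclusive = flat fit with moderate opposite-direction effect, or poor fit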;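 note: higher delta delta Ct means lower PCK1 expression so positive values indicate hits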
PGC1a hep suppr – PGC-1a acetylation activator altering hepatocyte PGC-1a expression. max activity (PGC-1a expression decrease), %. primary mouse hepatocytes, PGC-1a mRNA qPCR, forskolin; top dose 26 µM. shares compounds with PGC1a Ac signal. 240 tested, under 10 active;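 active = compound lowering PGC-1a expression with fitted half-maximal concentration at most twice its top tested dose; inconclusive = flat curve with moderate opposite-direction effect, or poor fit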
Large screens that a line does not name were inactive (follow-up assays come after a bar, where shown). These entries were drawn from the full list.

CN(C)c1ccnc2sc(C(N)=O)c(N)c12	none
Cc1ccc(S(=O)(=O)OCCC2=CC(=O)CCN2Cc2ccccc2)cc1	none
COc1cccc2cc(C(C)N(CCCN3CCOCC3)C(=S)Nc3cc(C)ccc3C)oc12 (stereo unspecified)	none
COc1ccc(OC)c(NC(=O)C2C(C(=O)O)C3(Cl)C(Cl)=C(Cl)C2(Cl)C3(Cl)Cl)c1 (stereo unspecified)	none
Cc1ccc(CCC(=O)Nc2ccc(Cl)cc2)o1	none
O=C(N/N=C\c1ccc([N+](=O)[O-])o1)C1COc2ccccc2O1 (stereo unspecified)	PGC1a Ac signal 117
Cc1ccc2c(Cl)cc(Cl)c(OCc3c(C)noc3C)c2n1	none
CCOC(=O)/C(C#N)=C1/C(=O)N(Cc2ccccc2)c2ccccc21	none
CN(C)CC(C(=O)c1ccccc1)c1ccccc1 (stereo unspecified)	none
Cc1ccc(CNC(=O)c2ccc(CS(=O)(=O)c3ccccc3)o2)cc1	none
CC(C)NC(=O)NCC[C@H]1CC[C@H](NC(=O)c2ccc(F)cc2)[C@H](CO)O1	none
CCOc1ccc(N(C)S(=O)(=O)c2cc(-c3cc(C)no3)ccc2C(C)C)cc1	PGC1a Ac signal 64.7 | PGC1a hep suppr inconclusive
COc1ccc(CCNC(=O)COC(=O)c2ccco2)cc1OC	PGC1a Ac signal 108
CC(=NNC(=S)N1CCC1)c1ccccn1	PGC1a Ac signal 190
C[C@@H]1CN([C@@H](C)CO)C(=O)c2c(c3ccccc3n2C)-c2ccccc2CO[C@@H]1CN(C)C(=O)Nc1ccc2c(c1)OCO2	PGC1a Ac signal 81.0 | Hep G6PC suppr inactive | Hep PCK1 suppr inactive | PGC1a hep suppr inactive
CC(C)[C@H](C)NC(=O)N(C)C[C@H]1OCc2ccccc2-c2c(n(C)c3ccccc23)C(=O)N([C@H](C)CO)C[C@H]1C	PGC1a Ac signal 59.2 | Hep G6PC suppr inactive | Hep PCK1 suppr inactive | PGC1a hep suppr inactive
Cc1cccc(COc2ccc(/C=C3/C(=O)N(C)C(=S)N3C)cc2)c1	none
COc1ccc(CCNC(=O)COc2ccc(S(=O)(=O)N3CCCC3)cc2)cc1	none
O=C(Cc1ccccn1)NCC[C@H]1CC[C@H](NC(=O)Nc2ccc(C(F)(F)F)cc2)[C@H](CO)O1	none
Cc1ccc(S(=O)(=O)C(NC(=O)c2ccccc2)=C(Cl)Cl)cc1	PGC1a Ac signal 59.7
C[C@@H]1CN([C@H](C)CO)C(=O)c2cccc(NC(=O)C3CCCCC3)c2O[C@@H]1CN(C)CC1CCCCC1	none
Cc1ccc(NC2=C([N+](=O)[O-])CS(=O)(=O)C2)cc1	PGC1a Ac signal 218
CC(C)CCC1=NN(C(=O)c2ccco2)C(O)(C(F)(F)F)C1 (stereo unspecified)	none
COc1cccc(S(=O)(=O)N[C@H]2CC[C@H](CC(=O)NCc3ccc(F)cc3)O[C@@H]2CO)c1	none
O=C1c2ccc(-c3ccc4c(c3)C(=O)N(CCCO)C4=O)cc2C(=O)N1CCCO	none
O=C(CC1CC1)N[C@@H]1CC[C@H](CCNS(=O)(=O)c2ccc(Cl)cc2)O[C@H]1CO	none
CCn1c2ccccc2c2cc(/C=N/n3cn[nH]c3=S)ccc21	none
COc1ccc(N(CC(=O)Nc2ccccc2Cl)S(=O)(=O)c2ccc(C)cc2)cc1OC	none
O=C(Nc1cnc2ccccc2c1)c1cccnc1	PGC1a Ac signal 267.2 | Hep PCK1 suppr inactive | PGC1a hep suppr inactive
C[C@@H]1CN([C@H](C)CO)C(=O)c2cc(NS(C)(=O)=O)ccc2O[C@@H]1CN(C)S(=O)(=O)c1ccc(Cl)cc1	none
CNC[C@H]1OCCCC[C@@H](C)Oc2ccc(NS(=O)(=O)c3ccccc3)cc2C(=O)N([C@H](C)CO)C[C@@H]1C	none
O=C(Nc1cccc(F)c1)C1CCN(S(=O)(=O)c2cccc3nonc23)CC1	none
O=C(O)CSc1nnc(COc2cccc3ccccc23)o1	none
Cc1ccc(-c2nn(C)c(=O)c3ccccc23)cc1S(=O)(=O)NCCN(C)C	none
CC1CCN(C(=O)COC(=O)c2ccc(Br)o2)CC1	none
COc1cc(/C=C/c2cccc[n+]2C)ccc1OCC(=O)Nc1ccccc1	none
C[C@H](CO)N1C[C@H](C)[C@H](CN(C)S(C)(=O)=O)Oc2ncc(-c3cc4ccccc4o3)cc2C1=O	none
CCOC(=O)C(=Cc1ccc(OCc2ccc([N+](=O)[O-])cc2)c(OC)c1)C(=O)OCC	none
O=C(Nc1ccc2c(c1)OCO2)C1CCN(c2ccc(S(=O)(=O)N3CCOCC3)cc2)CC1	none | Hep G6PC suppr inactive | Hep PCK1 suppr inactive | PGC1a hep suppr inactive
CN1[C@@H]2CC(OC(=O)[C@H](CO)c3ccccc3)C[C@H]1[C@@H]1O[C@@H]12 (stereo partly specified)	none
O=C(CCl)Nc1cc(SCC(O)CO)cc([N+](=O)[O-])c1 (stereo unspecified)	none

Assay outcomes (PubChem)
